Reference: ChEMBL document CHEMBL1142419, “Antimycobacterial activities of novel 2-(sub)-3-fluoro/nitro-5,12-dihydro-5-oxobenzothiazolo[3,2-a]quinoline-6-carboxylic acid” (Bioorg Med Chem, 2008)
Converted amounts (≈) assume the structure as drawn.

Tested on: Mycobacterium tuberculosis
Experiment: Antimycobacterial activity against multidrug-resistant Mycobacterium tuberculosis by agar dilution method
Format: functional
How it was run: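 MIC by agar dilution on Middlebrook 7H11 agar supplemented with OADC, following an NCCLS-like procedure, run in duplicate. The MDR-TB clinical isolate was resistant to isoniazid, rifampicin, ethambutol and ofloxacin.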

Row | Compound | MIC
1 | O=C(O)c1c(=O)c2cc(F)c(N3CCC(n4c(=O)[nH]c5cc(Cl)ccc54)CC3)cc2n2c1sc1ccccc12 | 5.56 µM (≈ 3.13 µg/mL)
2 | O=C(O)c1c(=O)c2cc(F)c(N3CCC(N4CCCCC4)CC3)cc2n2c1sc1ccccc12 | 0.19 µM (≈ 0.0911 µg/mL)
3 | O=C(O)c1c(=O)c2cc(F)c(N3CCC4(CC3)OCCO4)cc2n2c1sc1ccccc12 | 0.86 µM (≈ 0.391 µg/mL)
4 | CC(C)(C)NC(=O)C1c2ccccc2CCN1c1cc2c(cc1F)c(=O)c(C(=O)O)c1sc3ccccc3n12 (centres undefined) | 1.43 µM (≈ 0.777 µg/mL)
5 | O=C(O)c1c(=O)c2cc(F)c(N3CCN(C(=O)C4COc5ccccc5O4)CC3)cc2n2c1sc1ccccc12 (centres undefined) | 5.59 µM (≈ 3.13 µg/mL)
6 | CC(C)(C)OC(=O)NC1C2CN(c3cc4c(cc3F)c(=O)c(C(=O)O)c3sc5ccccc5n34)CC21 (centres undefined) | 0.18 µM (≈ 0.0917 µg/mL)
7 | O=C(O)c1c(=O)c2cc([N+](=O)[O-])c(N3CCC4(CC3)OCCO4)cc2n2c1sc1ccccc12 | 0.39 µM (≈ 0.188 µg/mL)
8 | CC(C)(C)OC(=O)NC1C2CN(c3cc4c(cc3[N+](=O)[O-])c(=O)c(C(=O)O)c3sc5ccccc5n34)CC21 (centres undefined) | 0.73 µM (≈ 0.392 µg/mL)
9 | O=C(O)c1c(=O)c2cc(F)c(N3CCN(Cc4ccc5c(c4)OCO5)CC3)cc2n2c1sc1ccccc12 | 5.89 µM (≈ 3.13 µg/mL)
10 | O=C(O)c1c(=O)c2cc(F)c(N3CCN(C(c4ccccc4)c4ccc(Cl)cc4)CC3)cc2n2c1sc1ccccc12 (centres undefined) | 0.65 µM (≈ 0.389 µg/mL)
11 | CC(C)(C)NC(=O)C1c2ccccc2CCN1c1cc2c(cc1[N+](=O)[O-])c(=O)c(C(=O)O)c1sc3ccccc3n12 (centres undefined) | 5.49 µM (≈ 3.13 µg/mL)
12 | O=C(O)c1c(=O)c2cc([N+](=O)[O-])c(N3CCC(O)(c4ccc(Cl)cc4)CC3)cc2n2c1sc1ccccc12 | 2.84 µM (≈ 1.56 µg/mL)
13 | O=C(O)c1c(=O)c2cc(F)c(N3CCSCC3)cc2n2c1sc1ccccc12 | 7.55 µM (≈ 3.13 µg/mL)
14 | CCN(CC)C(=O)C1CCCN(c2cc3c(cc2F)c(=O)c(C(=O)O)c2sc4ccccc4n23)C1 (centres undefined) | 0.08 µM (≈ 0.0396 µg/mL)
15 | Cc1onc(-c2c(F)cccc2F)c1C(=O)N1CCN(c2cc3c(cc2F)c(=O)c(C(=O)O)c2sc4ccccc4n23)CC1 | 5.06 µM (≈ 3.13 µg/mL)
16 | O=C(O)c1cn2c(n1)CN(c1cc3c(cc1F)c(=O)c(C(=O)O)c1sc4ccccc4n13)CC2 | 0.39 µM (≈ 0.187 µg/mL)
17 | COc1cc2c(cc1OC)CN(c1cc3c(cc1[N+](=O)[O-])c(=O)c(C(=O)O)c1sc4ccccc4n13)CC2 | 2.93 µM (≈ 1.56 µg/mL)
18 | CCN(CC)C(=O)C1CCCN(c2cc3c(cc2[N+](=O)[O-])c(=O)c(C(=O)O)c2sc4ccccc4n23)C1 (centres undefined) | 0.75 µM (≈ 0.392 µg/mL)
19 | O=C(O)c1cn2c(n1)CN(c1cc3c(cc1[N+](=O)[O-])c(=O)c(C(=O)O)c1sc4ccccc4n13)CC2 | 0.77 µM (≈ 0.389 µg/mL)
20 | O=C(O)c1c(=O)c2cc(F)c(N3CCC(O)(c4ccc(Cl)cc4)CC3)cc2n2c1sc1ccccc12 | 0.36 µM (≈ 0.188 µg/mL)
21 | O=C(O)c1c(=O)c2cc([N+](=O)[O-])c(N3CCC(N4CCCCC4)CC3)cc2n2c1sc1ccccc12 | 1.54 µM (≈ 0.78 µg/mL)
22 | COc1cc2c(cc1OC)CN(c1cc3c(cc1F)c(=O)c(C(=O)O)c1sc4ccccc4n13)CC2 | 3.09 µM (≈ 1.56 µg/mL)
23 | COc1c(N2CCNC(C)C2)c(F)cc2c(=O)c(C(=O)O)cn(C3CC3)c12 (centres undefined) [GATIFLOXACIN] | 8.34 µM (≈ 3.13 µg/mL)
24 | NNC(=O)c1ccncc1 [ISONIAZID] | 45.6 µM (≈ 6.25 µg/mL)
